ChEMBL document CHEMBL4364294 (J Med Chem, 2019)

Columns and labels:
[1] = AUC (0 to infinity) in Sprague-Dawley rat at 50 mg/kg, iv administered as single dose; type: ADME, organism-based; design: dose 50 mg/kg, time infinity, route intravenous; conditions: in vivo
Summary of the method: (§1)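 Sprague-Dawley rats were given single doses, intravenous at 10–50 mg/kg or oral at 10, 25 and 50 mg/kg. Plasma PK parameters were CL, AUC0-inf, t1/2, Cmax and %F.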

[2] = AUC (0 to infinity) in dog at 3 mg/kg, iv administered as single dose; type: ADME, organism-based, Canis lupus familiaris; design: dose 3 mg/kg, time infinity, route intravenous; conditions: in vivo
Summary of the method: (§2)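 Dogs were given single intravenous doses, or oral doses from 5 to 50 mg/kg. Plasma PK parameters were CL, AUC0-inf, t1/2, Cmax and %F.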

[3] = Half life in Sprague-Dawley rat at 25 mg/kg, po administered as single dose; type: ADME, organism-based; conditions: in vivo
Summary of the method: (§3)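 Sprague-Dawley rats each received one dose of drug, either iv across 10-50 mg/kg or orally at 10, 25 and 50 mg/kg. Plasma pharmacokinetics covered CL, AUC0-inf, t1/2, Cmax and Tmax. Oral bioavailability (%F) was obtained from the oral and iv exposures.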

[4] = Oral bioavailability in dog at 15 mg/kg administered as single dose; type: ADME, organism-based, Canis lupus familiaris; conditions: in vivo
Summary of the method: (§4)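 Dogs were dosed once, by iv injection or orally, with oral doses spanning 5 to 50 mg/kg. Plasma pharmacokinetic parameters were derived: CL, AUC0-inf, t1/2, Cmax and %F.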

[5] = Cmax in dog at 15 mg/kg, po administered as single dose; type: ADME, organism-based, Canis lupus familiaris; design: dose 15 mg/kg, route oral; conditions: in vivo; summary of the method: as §2
[6] = AUC (0 to infinity) in C57Bl6 mouse at 50 mg/kg, iv administered as single dose; type: ADME, organism-based; design: dose 50 mg/kg, route intravenous, time infinity; conditions: in vivo
Summary of the method: (§5)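 C57Bl/6 mice were given single intravenous or oral doses (oral at 10 and 100 mg/kg). Plasma PK parameters were CL, AUC0-inf, t1/2, Cmax and %F.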

[7] = Toxicity in rat administered twice daily for 28 days with 2 week recovery; conditions: in vivo
Summary of the method: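 Rats and dogs underwent 28-day repeat-dose studies with twice-daily dosing, followed by a 2-week recovery period. The NOAEL (mg/kg/dose BID) was established, and the matching systemic exposure was reported as AUC0-inf.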

[8] = Clearance in C57Bl6 mouse at 50 mg/kg, iv administered as single dose; type: ADME, organism-based; conditions: in vivo; summary of the method: as §5
[9] = AUC (0 to infinity) in dog at 25 mg/kg, iv administered as single dose; type: ADME, organism-based, Canis lupus familiaris; design: dose 25 mg/kg, route intravenous, time infinity; conditions: in vivo; summary of the method: as §2
[10] = Oral bioavailability in dog at 50 mg/kg administered as single dose; type: ADME, organism-based, Canis lupus familiaris; conditions: in vivo; summary of the method: as §4
[11] = AUC (0 to infinity) in dog at 150 mg/kg, po administered as single dose; type: ADME, organism-based, Canis lupus familiaris; design: dose 150 mg/kg, time infinity, route oral; conditions: in vivo
[12] = Aqueous solubility of the compound at pH 1; type: physicochemical
[13] = Cmax in Sprague-Dawley rat at 50 mg/kg, po administered as single dose; type: ADME, organism-based; design: dose 50 mg/kg, route oral; conditions: in vivo; summary of the method: as §1
[14] = AUC (0 to infinity) in dog at 50 mg/kg, po administered as single dose; type: ADME, organism-based, Canis lupus familiaris; design: dose 50 mg/kg, route oral, time infinity; conditions: in vivo; summary of the method: as §2
[15] = Intrinsic clearance in human liver microsomes; type: ADME, Microsome; conditions: read-out: CLH
[16] = AUC (0 to infinity) in Sprague-Dawley rat at 25 mg/kg, iv administered as single dose; type: ADME, organism-based; design: dose 25 mg/kg, route intravenous, time infinity; conditions: in vivo; summary of the method: as §1
[17] = Oral bioavailability in C57Bl6 mouse at 10 mg/kg administered as single dose; type: ADME, organism-based; conditions: in vivo
Summary of the method: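 C57Bl/6 mice received a single oral dose of 10 or 100 mg/kg, with iv dosing run for comparison. Plasma AUC0-inf, t1/2, Cmax and oral bioavailability (%F) were determined.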

[18] = Clearance in Sprague-Dawley rat at 50 mg/kg, iv administered as single dose; type: ADME, organism-based; conditions: in vivo; summary of the method: as §1
[19] = Aqueous solubility of the compound at pH 7.4; type: physicochemical
[20] = Cmax in dog at 150 mg/kg, po administered as single dose; type: ADME, organism-based, Canis lupus familiaris; design: dose 150 mg/kg, route oral; conditions: in vivo
[21] = Half life in Sprague-Dawley rat at 50 mg/kg, iv administered as single dose; type: ADME, organism-based; conditions: in vivo; summary of the method: as §3
[22] = AUC (0 to infinity) in Sprague-Dawley rat at 50 mg/kg, po administered as single dose; type: ADME, organism-based; design: dose 50 mg/kg, route oral, time infinity; conditions: in vivo; summary of the method: as §1
[23] = Cmax in dog at 50 mg/kg, po administered as single dose; type: ADME, organism-based, Canis lupus familiaris; design: dose 50 mg/kg, route oral; conditions: in vivo; summary of the method: as §2
[24] = Cmax in C57Bl6 mouse at 100 mg/kg, po administered as single dose; type: ADME, organism-based; design: dose 100 mg/kg, route oral; conditions: in vivo; summary of the method: as §5
[25] = Stability in rat microsomes assessed as parent compound remaining after 90 mins in presence of phase 1 and 2 metabolic cofactors; type: ADME, Microsome; conditions: read-out: Stability
[26] = Oral bioavailability in Sprague-Dawley rat at 25 mg/kg administered as single dose; type: ADME, organism-based; conditions: in vivo; summary of the method: as §3
[27] = Cmax in Sprague-Dawley rat at 10 mg/kg, po administered as single dose; type: ADME, organism-based; design: dose 10 mg/kg, route oral; conditions: in vivo; summary of the method: as §1
[28] = Oral bioavailability in Sprague-Dawley rat at 50 mg/kg administered as single dose; type: ADME, organism-based; conditions: in vivo; summary of the method: as §3
[29] = AUC (0 to infinity) in C57Bl6 mouse at 100 mg/kg, po administered as single dose; type: ADME, organism-based; design: dose 100 mg/kg, time infinity, route oral; conditions: in vivo; summary of the method: as §5
[30] = Clearance in C57Bl6 mouse at 10 mg/kg, iv administered as single dose; type: ADME, organism-based; conditions: in vivo; summary of the method: as §5
[31] = AUC (0 to infinity) in dog at 1 mg/kg, iv administered as single dose; type: ADME, organism-based, Canis lupus familiaris; design: dose 1 mg/kg, route intravenous, time infinity; conditions: in vivo; summary of the method: as §2
[32] = Cmax in C57Bl6 mouse at 10 mg/kg, po administered as single dose; type: ADME, organism-based; design: dose 10 mg/kg, route oral; conditions: in vivo; summary of the method: as §5
[33] = Clearance in Sprague-Dawley rat at 10 mg/kg, iv administered as single dose; type: ADME, organism-based; conditions: in vivo; summary of the method: as §1
[34] = AUC (0 to infinity) in Sprague-Dawley rat at 25 mg/kg, po administered as single dose; type: ADME, organism-based; design: dose 25 mg/kg, time infinity, route oral; conditions: in vivo; summary of the method: as §1
[35] = Oral bioavailability in dog at 5 mg/kg administered as single dose; type: ADME, organism-based, Canis lupus familiaris; conditions: in vivo; summary of the method: as §4
[36] = AUC (0 to infinity) in C57Bl6 mouse at 10 mg/kg, iv administered as single dose; type: ADME, organism-based; design: dose 10 mg/kg, time infinity, route intravenous; conditions: in vivo; summary of the method: as §5

O[C@H](C[C@H]1c2c(F)cccc2-c2cncn21)[C@H]1CC[C@H](O)CC1 [NAVOXIMOD]
AUC(0-inf) [1]: 35 µg·h/mL
AUC(0-inf) [2]: 0.901 µg·h/mL
half-life [3]: 1.15 h
bioavailability [4]: 22.3%
Cmax [5]: 1.4 µg/mL
AUC(0-inf) [6]: 34.6 µg·h/mL
NOAEL at 28 days [7]: 250 mg/kg
clearance [8]: 1.5 L/h/kg
AUC(0-inf) [9]: 10.1 µg·h/mL
bioavailability [10]: 43%
AUC(0-inf) [11]: 57.8 µg·h/mL
solubility [12]: > 200 µM
Cmax [13]: 10.1 µg/mL
AUC(0-inf) [14]: 8.64 µg·h/mL
predicted hepatic clearance [15]: 0.511 L/h/kg
AUC(0-inf) [16]: 13.4 µg·h/mL
bioavailability [17]: 69%
clearance [18]: 1.39 L/h/kg
solubility [19]: > 200 µM
Cmax [20]: 40.5 µg/mL
half-life [21]: 1 h
AUC(0-inf) [22]: 15.4 µg·h/mL
Cmax [23]: 7.86 µg/mL
Cmax [24]: 14.2 µg/mL
remaining at […] [25]: > 85%
bioavailability [26]: 60.4%
Cmax [27]: 1.56 µg/mL
bioavailability [28]: 44.1%
AUC(0-inf) [29]: 60.2 µg·h/mL
clearance [30]: 1.65 L/h/kg
AUC(0-inf) [31]: 0.282 µg·h/mL
Cmax [32]: 2.26 µg/mL
clearance [33]: 2.68 L/h/kg
AUC(0-inf) [34]: 7.98 µg·h/mL
bioavailability [35]: 13.7%
AUC(0-inf) [36]: 6.13 µg·h/mL
